Values belong to the compound of their own block, whether it stands above or below them. Active and inactive are the calls of the source. The rule behind the calls is not given here.
Key:
[1] = tested on: A2780 ADR; experiment: Reversal of P-gp 170-mediated multidrug resistance in human A2780/DX3 cells assessed as increase in intracellular doxorubicin accumulation at 5 times IC5 pretreated for 2 hrs before doxorubicin administration measured after 2 hrs by flow cytometry; format: cell-based
Summary of the method: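 A2780/DX3 cells (kept in 0.1 μM doxorubicin, drug withdrawn 2–3 days before use) seeded in flasks, grown 24 h to 75–85% confluence. Modulator given at five times the 5%-growth-inhibition concentration for 2 h, then 10 μM doxorubicin for 2 h more. Cells trypsinized, fixed in 3.7% paraformaldehyde/2% sucrose in PBS. Flow cytometry, 488 nm excitation, 575 nm bandpass. Read-out is MFI, with % increase taken from the MFI ratio to doxorubicin alone.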

[2] = Down regulation of P-gp 170 expression in human A2780/DX3 cells after 72 hrs by flow cytometry; format: functional, cell-based
Summary of the method: (§1)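 Cells exposed 72 h to compound at concentrations giving 5% or 0% growth inhibition. Then washed in PBS/2% FCS; 2.5 × 10^5 cells stained at 4 °C with anti-Pgp MM4.17 monoclonal, then FITC goat anti-mouse IgG, and analysed by flow cytometry.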

[3] = tested on: A2780; experiment: Antiproliferative activity against human A2780 cells after 3 days by MTT assay; format: functional, cell-based; details: for IC50: Homo sapiens, A2780, 72 h
Summary of the method: (§2)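 Cells plated 6–8 h in 96-well plates. Compound alone, in duplicate at ≥5 concentrations (3-fold serial dilutions, top 100 μM), with final DMSO […] after predilution in FCS. After 3 days, MTT 4 h at 37 °C, formazan dissolved in DMSO, A540. IC50 taken from single dose–response curves; 3–4 experiments. A2780/DX3 kept doxorubicin-free 2–3 days beforehand.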

[4] = tested on: A2780 ADR; experiment: Reversal of P-gp 170-mediated multidrug resistance in human A2780/DX3 cells assessed as reduction in doxorubicin IC50 at IC5 pretreated for 6 hrs before doxorubicin administration measured after 3 days by MTT assay; format: cell-based; design: scale not given: the % may be the effect or the level left
Summary of the method: (§3)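 A2780/DX3 cells went into medium holding the modulator at its MTT-derived 0% or 5% growth-inhibition concentration. Doxorubicin (30–0.048 μM serial dilutions, modulator kept constant) was added 6 h later. MTT (2 mg/mL) was added after 3 days for 4 h at 37 °C, formazan dissolved in DMSO, A540 read. IC50 came from dose–response curves, repeated 4–6 times. % reduction is versus doxorubicin alone in the same experiment. Kruskal–Wallis/Mann–Whitney tests.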

[5] = tested on: A2780; experiment: Antiproliferative activity against human A2780 cells at 2.20 uM after 3 days by MTT assay; format: functional; details: A2780, 72 h
[6] = Antiproliferative activity against human A2780/DX3 cells after 3 days by MTT assay; format: functional, cell-based; details: for IC50: Homo sapiens, A2780/DX3, 72 h; summary of the method: as §2
[7] = tested on: A2780; experiment: Down regulation of P-gp 170 expression in human A2780 cells after 72 hrs by flow cytometry; format: functional, cell-based; summary of the method: as §1
[8] = Antiproliferative activity against human A2780/DX3 cells at 2.40 uM after 3 days by MTT assay; format: functional; details: A2780/DX3, 72 h
[9] = tested on: A2780 ADR; experiment: Reversal of P-gp 170-mediated multidrug resistance in human A2780/DX3 cells assessed as reduction in doxorubicin IC50 at IC0 pretreated for 6 hrs before doxorubicin administration measured after 3 days by MTT assay; format: cell-based; design: scale not given: the % may be the effect or the level left; summary of the method: as §3
[10] = tested on: A2780; experiment: Antiproliferative activity against human A2780 cells at 0.23 uM after 3 days by MTT assay; format: functional; details: A2780, 72 h
[11] = Antiproliferative activity against human A2780/DX3 cells at 1.88 uM after 3 days by MTT assay; format: functional; details: A2780/DX3, 72 h
[12] = Antiproliferative activity against human A2780/DX3 cells at 4.0 uM after 3 days by MTT assay; format: functional; details: A2780/DX3, 72 h
[13] = tested on: A2780; experiment: Antiproliferative activity against human A2780 cells at 2.9 uM after 3 days by MTT assay; format: functional; details: A2780, 72 h
[14] = Antiproliferative activity against human A2780/DX3 cells at 0.81 uM after 3 days by MTT assay; format: functional; details: A2780/DX3, 72 h
[15] = tested on: A2780; experiment: Antiproliferative activity against human A2780 cells at 0.14 uM after 3 days by MTT assay; format: functional; details: A2780, 72 h
[16] = tested on: A2780; experiment: Antiproliferative activity against human A2780 cells at 1.3 uM after 3 days by MTT assay; format: functional; details: A2780, 72 h
[17] = Antiproliferative activity against human A2780/DX3 cells at 1.23 uM after 3 days by MTT assay; format: functional; details: A2780/DX3, 72 h
[18] = tested on: A2780; experiment: Antiproliferative activity against human A2780 cells at 2.22 uM after 3 days by MTT assay; format: functional; details: A2780, 72 h
[19] = Antiproliferative activity against human A2780/DX3 cells at 15.6 uM after 3 days by MTT assay; format: functional; details: A2780/DX3, 72 h
[20] = tested on: A2780; experiment: Antiproliferative activity against human A2780 cells at 0.20 uM after 3 days by MTT assay; format: functional; details: A2780, 72 h
[21] = tested on: A2780 ADR; experiment: Reversal of P-gp 170-mediated multidrug resistance in human A2780/DX3 cells assessed as increase in intracellular doxorubicin accumulation at 5 times IC5 pretreated for 2 hrs before doxorubicin administration measured after 2 hrs by epifluorescent microscopic analysis; format: cell-based
Summary of the method: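 A2780/DX3 cells on chamber slides at 75–85% confluence, pretreated 2 h with compound at five times the concentration giving 5% growth inhibition. Doxorubicin 10 μM then added for 2 h. Cells washed in cold PBS, fixed in 3.7% paraformaldehyde/2% sucrose, mounted and imaged by epifluorescence at 20X. Untreated and compound-only controls included.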

[22] = tested on: A2780; experiment: Ratio of IC50 for human A2780/DX3 cells to IC50 for human A2780 cells assessed as mean resistance index; format: functional
Summary of the method: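 Doxorubicin alone tested by 3-day MTT assay in both lines (absorbance at 540 nm). IC50 from dose–response curves. Index is the mean IC50 in resistant cells divided by the mean IC50 in sensitive cells.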

[23] = tested on: A2780; experiment: Antiproliferative activity against human A2780 cells at 0.72 uM after 3 days by MTT assay; format: functional; details: A2780, 72 h
[24] = Antiproliferative activity against human A2780/DX3 cells at 4.5 uM after 3 days by MTT assay; format: functional; details: A2780/DX3, 72 h
[25] = Antiproliferative activity against human A2780/DX3 cells at 1.0 uM after 3 days by MTT assay; format: functional; details: A2780/DX3, 72 h
[26] = tested on: A2780; experiment: Antiproliferative activity against human A2780 cells at 12.2 uM after 3 days by MTT assay; format: functional; details: A2780, 72 h
[27] = Antiproliferative activity against human A2780/DX3 cells at 0.3 uM after 3 days by MTT assay; format: functional; details: A2780/DX3, 72 h
[28] = tested on: A2780; experiment: Antiproliferative activity against human A2780 cells at 0.15 uM after 3 days by MTT assay; format: functional; details: A2780, 72 h
[29] = tested on: A2780; experiment: Antiproliferative activity against human A2780 cells at 1.2 uM after 3 days by MTT assay; format: functional; details: A2780, 72 h

IC50 [3]: 55 µM
SMILES: CC/C=C\COC1(c2ccc(Cl)cc2)SC=C(C)n2c1noc2=O (centres undefined)
Activity [1]: 429% | Activity [2]: inactive | IC5 [3]: 3.5 µM | Activity [4]: -47% | inhibition at 2.2 µM [5]: 0% | IC5 [6]: 20.7 µM | IC50 [6]: 103 µM | Activity [7]: inactive | inhibition at 2.4 µM [8]: 0% | Activity [9]: -9%

IC50 [3]: > 100 µM
SMILES: CCCCCOC1(c2ccc(Cl)cc2)SC=C(C)n2c1noc2=O (centres undefined)
inhibition at 4 µM [12]: 0% | inhibition at 2.9 µM [13]: 0% | Activity [1]: 248% | Activity [2]: inactive | IC5 [3]: 7.8 µM | Activity [4]: -38% | IC5 [6]: 19 µM | IC50 [6]: > 100 µM | Activity [7]: inactive | Activity [9]: -39%

IC50 [3]: 108 µM
SMILES: CCCCCOC1(c2ccc(Br)cc2)SC=C(C)n2c1noc2=O (centres undefined)
Activity [1]: 52% | Activity [2]: inactive | IC5 [3]: 2.6 µM | inhibition at 15.6 µM [19]: 0% | Activity [4]: -43% | IC5 [6]: 41.8 µM | IC50 [6]: > 100 µM | Activity [7]: inactive | inhibition at 0.2 µM [20]: 0% | Activity [9]: -31%

IC50 [3]: > 100 µM
SMILES: CCCCCCCCCCCCCCCOC1(c2ccc(Cl)cc2)SC=C(C)n2c1noc2=O (centres undefined)
Activity [1]: < 48% | IC5 [3]: 2.1 µM | Activity [4]: -13% | inhibition at 0.72 µM [23]: 0% | IC5 [6]: 14.6 µM | IC50 [6]: > 100 µM | inhibition at 4.5 µM [24]: 0% | Activity [9]: -14%

IC50 [3]: 89 µM
SMILES: CCCCOC1(c2ccc(Cl)cc2)SC=C(C)n2c1noc2=O (centres undefined)
Activity [1]: < 48% | inhibition at 1 µM [25]: 0% | inhibition at 12.2 µM [26]: 0% | IC5 [3]: 19.7 µM | Activity [4]: -16% | IC5 [6]: 2.2 µM | IC50 [6]: 49 µM | Activity [9]: -21%

IC50 [3]: 55 µM
SMILES: CC/C=C/COC1(c2ccc(Cl)cc2)SC=C(C)n2c1noc2=O (centres undefined)
Activity [1]: < 48% | IC5 [3]: 1.26 µM | inhibition at 0.3 µM [27]: 0% | Activity [4]: -1% | inhibition at 0.15 µM [28]: 0% | IC5 [6]: 2.5 µM | IC50 [6]: 88 µM | Activity [9]: 2%

IC50 [3]: 82 µM
SMILES: CCCCOC1(c2ccc(Br)cc2)SC=C(C)n2c1noc2=O (centres undefined)
Activity [1]: < 48% | inhibition at 1 µM [25]: 0% | IC5 [3]: 7.7 µM | Activity [4]: 3% | IC5 [6]: 3.2 µM | IC50 [6]: 78 µM | inhibition at 1.2 µM [29]: 0% | Activity [9]: 3%

The remaining lines, values behind:

SMILES: CCCCCCCCCCCCCCCCCCOC1(c2ccc(Br)cc2)SC=C(C)n2c1noc2=O (centres undefined)
Activity [1]: < 48% | inhibition at 0.23 µM [10]: 0% | IC5 [3]: 0.9 µM | IC50 [3]: > 100 µM | Activity [4]: -22% | inhibition at 1.88 µM [11]: 0% | IC5 [6]: 4.9 µM | IC50 [6]: > 100 µM | Activity [9]: -21%

SMILES: O=c1onc2n1C=CSC2(O)c1ccc(Cl)cc1 (centres undefined)
Activity [1]: < 48% | inhibition at 0.81 µM [14]: 0% | IC5 [3]: 0.48 µM | IC50 [3]: > 100 µM | Activity [4]: 10% | IC5 [6]: 3.02 µM | IC50 [6]: > 100 µM | inhibition at 0.14 µM [15]: 0% | Activity [9]: 3%

SMILES: CC/C=C/COC1(c2ccc(Br)cc2)SC=C(C)n2c1noc2=O (centres undefined)
Activity [1]: < 48% | inhibition at 1.3 µM [16]: 0% | IC5 [3]: 1.9 µM | IC50 [3]: 59 µM | inhibition at 1.23 µM [17]: 0% | Activity [4]: -23% | IC5 [6]: 2.45 µM | IC50 [6]: 111 µM | Activity [9]: -8%

SMILES: CCCCCCCCCCCCCCCCCCOC1(c2ccc(Cl)cc2)SC=C(C)n2c1noc2=O (centres undefined)
Activity [1]: < 48% | inhibition at 2.22 µM [18]: 0% | IC5 [3]: 4.74 µM | IC50 [3]: > 100 µM | Activity [4]: -20% | IC5 [6]: 6.74 µM | IC50 [6]: > 100 µM | inhibition at 2.4 µM [8]: 0% | Activity [9]: -24%

SMILES: COc1cccc2c1C(=O)c1c(O)c3c(c(O)c1C2=O)C[C@@](O)(C(=O)CO)C[C@@H]3O[C@H]1C[C@H](N)[C@H](O)[C@H](C)O1 [DOXORUBICIN]
Activity_index [21]: Active | IC50 [3]: 0.02 µM | IC50 [6]: 2.21 µM | Ratio IC50 [22]: 93

Reference: ChEMBL document CHEMBL1139365, “Inhibition of MDR1 activity in vitro by a novel class of diltiazem analogues: toward new candidates” (J Med Chem, 2009)
